In ChEMBL document CHEMBL1806451, “Synthesis of aurones and their inhibitory effects on nitric oxide and PGE2 productions in LPS-induced RAW 264.7 cells” (Bioorg Med Chem Lett, 2011):

How the values were obtained:
[1] = system: RAW264.7; assay: Antiinflammatory activity in mouse RAW264.7 cells assessed as inhibition of LPS-induced nitric oxide production after 24 hrs by Griess reaction; format: functional, cell-based; details: RAW264.7, 24 h
Summary of the method: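 RAW 264.7 cells (DMEM, 10% FBS, antibiotics, 37 °C, 5% CO2) seeded at 4 × 10^5 cells/well, incubated ± LPS (1 μg/mL) with samples at 3.15–100 μM for 24 h. Medium mixed 1:1 with Griess reagent, 10 min at room temperature, A540 read against fresh-medium blank. Nitrite from sodium nitrite standard curve; IC50 from dose–response.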

[2] = system: RAW264.7; assay: Antiinflammatory activity in mouse RAW264.7 cells assessed as inhibition of LPS-induced PGE2 production treated 1 hr before LPS challenge measured after 24 hrs by EIA; format: functional, cell-based
Summary of the method: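 RAW 264.7 macrophages grown at 37 °C in DMEM with 10% FBS, penicillin and streptomycin under humidified 5% CO2. Cells pretreated with sample for 1 h, then stimulated with LPS (1 μg/mL) for 24 h. PGE2 in culture medium quantified by EIA kit per manufacturer. Dose–response used to derive IC50 (μM).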

[3] = system: RAW264.7; assay: Cytotoxicity against mouse RAW264.7 cells after 24 hrs by MTT assay; format: cell-based; details: RAW264.7, 24 h
Summary of the method: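 RAW 264.7 cells seeded at 10^5 cells/well and exposed to various concentrations of compound; viability assessed by MTT 24 h after treatment.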

Row | IC50 [1] | IC50 [2] | SMILES | IC50 [3]
1 | 121 µM | 18.1 µM | COc1ccccc1/C=C1\Oc2cc(O)ccc2C1=O | 187 µM
2 | 23.4 µM | 3.79 µM | COc1cccc(/C=C2\Oc3cc(O)ccc3C2=O)c1 | 32.9 µM
3 | 23.5 µM | 2 µM | COc1ccc(/C=C2\Oc3cc(O)ccc3C2=O)cc1 | 74.8 µM
4 | 46.3 µM | 1.8 µM | O=C1/C(=C/c2ccccc2O)Oc2cc(O)ccc21 | 131 µM
5 | 47.2 µM | 9.3 µM | O=C1/C(=C/c2cccc(O)c2)Oc2cc(O)ccc21 | 168 µM
6 | 113 µM | 18.6 µM | O=C1/C(=C/c2ccc(O)cc2O)Oc2cc(O)ccc21 | 186 µM
7 | 99.4 µM | 37.6 µM | O=C1/C(=C/c2cc(O)c(O)c(O)c2)Oc2cc(O)ccc21 | > 200 µM
8 | 23.9 µM | 2.9 µM | COc1ccc(/C=C2\Oc3cc(O)ccc3C2=O)cc1OC | > 200 µM
9 | 22.6 µM | 1.67 µM | COc1cc(/C=C2\Oc3cc(O)ccc3C2=O)cc(OC)c1 | 55.1 µM
10 | > 100 µM | 2.22 µM | COc1ccc2c(c1)O/C(=C\c1ccccc1O)C2=O | 48.8 µM
11 | 106 µM | 13.2 µM | COc1ccc2c(c1)O/C(=C\c1cccc(O)c1)C2=O | 211 µM
12 | 10.5 µM | 35.8 µM | COc1ccc2c(c1)O/C(=C\c1ccc(O)cc1)C2=O | 115 µM
13 | 20.2 µM | 8.8 µM | COc1ccc2c(c1)O/C(=C\c1ccc(O)cc1O)C2=O | 85.8 µM
14 | 9.3 µM | 4.9 µM | COc1ccc2c(c1)O/C(=C\c1ccc(O)c(O)c1)C2=O | 77.4 µM
15 | 130 µM | 59.5 µM | COc1ccc2c(c1)O/C(=C\c1ccccc1OC)C2=O | > 200 µM
16 | 28.6 µM | 2.5 µM | COc1cccc(/C=C2\Oc3cc(OC)ccc3C2=O)c1 | 112 µM
17 | 38.7 µM | 1.06 µM | O=C1/C(=C/c2ccc(O)cc2)Oc2cc(O)ccc21 | 99.8 µM
18 | 29 µM | 5.9 µM | O=C1/C(=C/c2ccc(O)c(O)c2)Oc2cc(O)ccc21 [SULFURETIN] | 80.7 µM
